The species entered for assay [1] is Homo sapiens. Briefly: Inhibition of GV sPLA2 at 0.091 mole fraction. The method in brief:
(§1)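 Recombinant human GV sPLA2, expressed in E. coli as inclusion bodies, sulfonated, refolded and purified (>90%). Enzyme (40 ng) in 50 mM Tris-HCl pH 8.0, 5 mM CaCl2, with mixed micelles of 100 µM 1-palmitoyl-2-[14C]palmitoyl PC and 400 µM Triton X-100, in 1% DMSO. Incubated 10-60 min at 40 °C; released [14C]-palmitic acid measured by modified Dole extraction. Inhibitor dose expressed as mole fraction.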

Assay [2] deals with Rattus norvegicus. The assay is described as follows: Antiinflammatory activity against carrageenan-induced paw edema in rat. It is filed as functional. An outline of the steps: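 Compound given ip at the same time as intradermal carrageenan into the rat paw; rats were euthanized after 3.5 h. Edema was taken as injected minus uninjected paw weight and expressed as percent inhibition versus controls. Four doses were used, each on two groups of five animals, averaged over two experiments. ED50 was derived from the four doses; Student's t-test was used.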

Assay [3] is filed under the species Homo sapiens. Briefly: Inhibition of human GIVA cPLA2. The method in brief: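 Pure native human GIVA cPLA2 (10 ng) in 100 mM HEPES pH 7.5, 80 µM CaCl2, 0.1 mg/mL fatty acid-free BSA, 2 mM DTT. Substrate was mixed micelles of 97 µM 1-palmitoyl-2-[14C]arachidonoyl PC, 3 µM PIP2 and 400 µM Triton X-100, in 1% DMSO. Incubated 10-60 min at 40 °C; [14C]-AA release measured by modified Dole assay and compared with DMSO-only control. XI(50) expressed as mole fraction of inhibitor over inhibitor plus substrate plus detergent.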

Assay [4] deals with Rattus norvegicus. Briefly: Analgesic activity in rat assessed as decrease in writhes at 0.008 mmol/kg, ip. In kind it is functional. Also on record: scale not given: the % may be the effect or the level left. An outline of the steps:
(§2)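 Rat writhing test: compound given ip 30 min before ip acetic acid. Each animal's total writhes were compared with a vehicle-treated control group, and analgesic activity was expressed as percent decrease in writhes.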

The species entered for assay [5] is Homo sapiens. The assay is described as follows: Inhibition of GV sPLA2 at 0.048 mole fraction. An outline of the steps:
as §1

Assay [6] is filed under the species Homo sapiens. The assay is described as follows: Inhibition of GV sPLA2 at 0.01 mole fraction. An outline of the steps: as §1
The species entered for assay [7] is Homo sapiens. The assay is described as follows: Inhibition of GV sPLA2 at 0.02 mole fraction. An outline of the steps:
as §1

The subject of assay [8] is Rattus norvegicus. Briefly: Analgesic activity in rat assessed as decrease in writhes at 0.00005 mmol/kg, ip. In kind it is functional. Also on record: scale not given: the % may be the effect or the level left. The method in brief:
as §2

The subject of assay [9] is Rattus norvegicus. The assay is described as follows: Analgesic activity in rat assessed as decrease in writhes at 0.01 mmol/kg, ip. In kind it is functional. More on the design: scale not given: the % may be the effect or the level left. An outline of the steps: as §2
In assay [10] the test system is Rattus norvegicus. The assay is described as follows: Analgesic activity in rat assessed as decrease in writhes at 0.0001 mmol/kg, ip. In kind it is functional. More on the design: scale not given: the % may be the effect or the level left. The method in brief:
as §2

The species entered for assay [11] is Homo sapiens. Briefly: Inhibition of GV sPLA2 at 0.040 mole fraction. An outline of the steps:
as §1

For assay [12], the system named is Rattus norvegicus. The assay is described as follows: Analgesic activity in rat assessed as decrease in writhes at 0.0165 mmol/kg, ip. In kind it is functional. More on the design: scale not given: the % may be the effect or the level left. The method in brief: as §2

As usually defined, the inhibition is the percentage by which the read-out fell short of the control. In the assay listed under Homo sapiens [1], `CCCCCCC(=O)C(=O)N[C@H](CCC(=O)O)Cc1ccccc1` displayed an inhibition of 14%.
The ED50 is the dose at which the effect has come halfway, by size or by number of responders. For `CCCCCCCCCCCCCCC(=O)C(=O)N[C@@H](CCCC)CCC(=O)O`, the 50% effect level with Rattus norvegicus [2] (ED50) was put at a dose of 8 µmol/kg. Further, the XI50 in the assay filed under Homo sapiens [3] was 0.008. Also, the Activity in the assay on Rattus norvegicus [4] was determined as 65%.
In turn, `CCCCCCCCCCC(=O)C(=O)N[C@H](CCC(=O)O)C(=O)NCC` yielded an inhibition in the assay listed under Homo sapiens [1] of 12%.
In the assay listed under Homo sapiens [1], `CCCCCCCCCCC(=O)C(=O)N[C@@H](CCC(=O)O)C(=O)NCC` registered an inhibition of 30%.
`CCCCCCCCCCCCCC(=O)C(=O)N[C@@H](CCCC)CC(=O)O` came in with an XI50 in the assay listed under Homo sapiens [3] of 0.027.
For the compound `O=C(O)CCCNC(=O)C(=O)CCCCc1ccccc1`, the inhibition in the assay listed under Homo sapiens [1] was determined as 27%.
In the assay listed under Homo sapiens [3], `CCCCCCCCCCCCCC(=O)C(=O)N[C@@H](CCCC)CCCC(=O)O` yielded an XI50 of 0.005. For the same compound, the inhibition in the assay filed under Homo sapiens [1] is 26%.
For the compound `CCCCCCC(=O)C(=O)NCCCC(=O)O`, in the assay filed under Homo sapiens [5], the inhibition is 27%.
As for `COC(=O)CCCNC(=O)C(=O)CCCCc1ccccc1`, the inhibition in the assay listed under Homo sapiens [1] is 31%.
`CCCCCCCC/C=C\CCCCCCCCNC(=O)C(=O)CCCCCC`: the inhibition in the assay listed under Homo sapiens [6] turned out to be 22%.
In the assay filed under Homo sapiens [3], `CCCCCCCCCCCCCC(=O)C(=O)N[C@@H](CCCC)CCC(=O)O` returned an XI50 of 0.01. This compound also returned an inhibition in the assay filed under Homo sapiens [1] of 30%.
`CCCCCCCC/C=C\CCCCCCCCNC(=O)C(=O)CCCCCCCCCCCCCC` returned an inhibition in the assay filed under Homo sapiens [7] of 37%.
`CCCCCCCCCCC(=O)C(=O)N[C@@H](CCC(=O)OC)COC(=O)NCCCCCCCC`: the XI50 in the assay listed under Homo sapiens [3] is 0.02.
On to `COC(=O)CCCNC(=O)C(=O)CCCc1ccccc1`, for which the inhibition in the assay listed under Homo sapiens [1] is 48%.
In turn, `CCCCCCCCCCCCCCC(=O)C(=O)N[C@@H](CCCC)CCCC(=O)O` displayed an ED50 with Rattus norvegicus [2] of 0.05 µmol/kg. In addition, the XI50 in the assay listed under Homo sapiens [3] stood at 0.005. For the same compound, the Activity in the assay with Rattus norvegicus [8] is 71%.
Compound `CCCCCCCCCCC(=O)C(=O)N[C@@H](CCCC)CCCCC(=O)O` came in with an ED50 in the assay on Rattus norvegicus [2] of 10 µmol/kg. Further, the Activity with Rattus norvegicus [9] came out at 33%. Moreover, the XI50 in the assay filed under Homo sapiens [3] came to 0.025. Further, the inhibition in the assay filed under Homo sapiens [1] came to 22%.
As to `O=C(O)CCCNC(=O)C(=O)CCCc1ccccc1`, the inhibition in the assay filed under Homo sapiens [1] is 34%.
Regarding `CCCCCCCCCCC(=O)C(=O)N[C@@H](CCCC)CCC(=O)O`, the XI50 in the assay filed under Homo sapiens [3] was determined as 0.009.
`CCCCCCCCCCC(=O)C(=O)N[C@@H](CCCC)C(=O)O` returned an inhibition in the assay filed under Homo sapiens [1] of 60%.
Still for that read-out and setting: then `CCCCCCCCCCCCCCC(=O)C(=O)N[C@@H](CCCC)COC(=O)NCCCCCCCC`, with 20%.
`CCCCCCCC/C=C\CCCCCCCC(=O)C(=O)NCCCC(=O)O` showed an ED50 with Rattus norvegicus [2] of 0.1 µmol/kg. Further, the XI50 in the assay filed under Homo sapiens [3] was 0.011. For the same compound, the Activity in the assay on Rattus norvegicus [10] is 53%.
`CCCCCCCCCCC(=O)C(=O)N[C@@H](CCC(=O)O)C(=O)O` yielded an inhibition in the assay filed under Homo sapiens [1] of 15%.
Still for that read-out and setting: under `CCCCCCCCCCCCCCCCNC(=O)C(=O)CC` stands 30%; under `CCCCCCCCCCC(=O)C(=O)N[C@@H](CCC(=O)O)COC(=O)NCCCCCCCC`, 60%.
`CCCCCCCC/C=C\CCCCCCCC(=O)C(=O)NCCCC(=O)OC` yielded an XI50 in the assay listed under Homo sapiens [3] of 0.012. For the same compound, in the assay filed under Homo sapiens [11], the inhibition was 24%.
Regarding `CCCCCCCCCCCCCC(=O)C(=O)N[C@@H](CCCC)CCCCC(=O)O`, the XI50 in the assay listed under Homo sapiens [3] came out at 0.013. In the assay listed under Homo sapiens [1], the inhibition stood at 22%.
Compound `NC(=O)C(=O)CCCCc1ccccc1` displayed an inhibition in the assay filed under Homo sapiens [1] of 45%.
Still for that read-out and setting: under `CCCCCCCCCCCCCCC(=O)C(=O)NCCCC(=O)OC` stands 22%.
`CCCCCCCCCCCCCCC(=O)C(=O)NCCCC(=O)O` came in with an XI50 in the assay filed under Homo sapiens [3] of 0.017.
Take `CCCCCCCCCCCCCCC(=O)C(=O)N[C@@H](CCC(=O)O)C(=O)NCCCCCCCCCC`: in the assay on Rattus norvegicus [2], the 50% effect level (ED50) was put at a dose of 16.5 µmol/kg. The compound also showed an XI50 in the assay listed under Homo sapiens [3] of 0.025. Besides, in the assay listed under Homo sapiens [1], the inhibition came out at 33%. In addition, the Activity with Rattus norvegicus [12] turned out to be 11%.

Values taken from ChEMBL document CHEMBL1148742, “Structure-activity relationship of 2-oxoamide inhibition of group IVA cytosolic phospholipase A2 and group V secreted phospholipase A2” (2007).
